Assay [1] concerns the target T1, Adrenergic receptor alpha-2 (Homo sapiens, UniProt P08913+P18825+P18089).
T1 sequence (P08913 whole entry): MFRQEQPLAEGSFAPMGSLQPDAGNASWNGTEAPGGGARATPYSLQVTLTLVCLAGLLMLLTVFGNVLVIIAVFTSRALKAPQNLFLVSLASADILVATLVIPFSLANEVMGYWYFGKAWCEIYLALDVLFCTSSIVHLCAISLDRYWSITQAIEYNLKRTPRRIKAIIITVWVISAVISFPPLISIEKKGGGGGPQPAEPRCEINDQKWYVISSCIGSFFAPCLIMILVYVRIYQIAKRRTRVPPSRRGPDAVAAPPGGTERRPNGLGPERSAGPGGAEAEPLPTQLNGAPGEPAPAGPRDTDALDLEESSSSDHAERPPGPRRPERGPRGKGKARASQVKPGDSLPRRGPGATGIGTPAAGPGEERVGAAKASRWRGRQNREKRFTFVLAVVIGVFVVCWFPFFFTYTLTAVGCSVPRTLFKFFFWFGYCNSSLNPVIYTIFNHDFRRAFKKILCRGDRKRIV
T1 sequence (P18825 whole entry): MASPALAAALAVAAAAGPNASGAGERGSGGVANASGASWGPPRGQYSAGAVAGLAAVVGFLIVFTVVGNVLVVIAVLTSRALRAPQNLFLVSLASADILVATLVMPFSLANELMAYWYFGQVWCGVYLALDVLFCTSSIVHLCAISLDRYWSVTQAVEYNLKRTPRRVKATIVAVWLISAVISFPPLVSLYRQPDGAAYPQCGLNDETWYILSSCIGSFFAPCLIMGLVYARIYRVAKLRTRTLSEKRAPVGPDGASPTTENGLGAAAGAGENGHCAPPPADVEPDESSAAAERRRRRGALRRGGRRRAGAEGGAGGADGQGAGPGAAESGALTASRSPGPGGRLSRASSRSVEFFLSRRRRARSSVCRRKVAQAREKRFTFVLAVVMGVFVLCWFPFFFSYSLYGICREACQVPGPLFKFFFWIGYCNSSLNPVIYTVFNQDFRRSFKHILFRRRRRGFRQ
T1 sequence (P18089 whole entry): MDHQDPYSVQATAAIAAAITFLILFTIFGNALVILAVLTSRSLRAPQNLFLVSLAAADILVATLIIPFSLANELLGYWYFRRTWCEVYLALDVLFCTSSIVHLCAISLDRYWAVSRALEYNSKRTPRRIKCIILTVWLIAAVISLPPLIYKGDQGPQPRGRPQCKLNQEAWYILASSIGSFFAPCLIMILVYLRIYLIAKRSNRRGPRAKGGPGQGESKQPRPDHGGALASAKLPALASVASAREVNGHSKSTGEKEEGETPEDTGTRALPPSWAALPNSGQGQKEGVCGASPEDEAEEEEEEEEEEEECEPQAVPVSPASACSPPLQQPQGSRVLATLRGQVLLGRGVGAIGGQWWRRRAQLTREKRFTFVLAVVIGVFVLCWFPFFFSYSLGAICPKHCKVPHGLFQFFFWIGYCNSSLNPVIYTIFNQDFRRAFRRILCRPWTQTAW
The assay is described as follows: Displacement of [3H]-RX-821002 from human alpha-2 adrenergic receptor in brain prefrontal cortex membrane by liquid scintillation spectrometry. In kind it is cell membranes. In short, it runs like this:
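Human prefrontal cortex brain membranes incubated with [3H]RX821002 (2 nM) in 50 mM Tris-HCl, pH 7.5, for 30 min at 25 °C, with competitor at 10 concentrations (10⁻¹²–10⁻³ M). Bound and free ligand separated by rapid vacuum filtration through GF/C filters, then scintillation counting. Adrenaline (10⁻⁵ M) defined nonspecific binding. Ki from one-site nonlinear regression, expressed as pKi.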

The target in assay [2] is T1, Adrenergic receptor alpha-2. The assay is described as follows: Antagonist activity at human alpha-2 adrenergic receptor in brain prefrontal cortex membrane assessed as inhibition of UK14304-induced [35S]-GTPgammaS binding by liquid scintillation spectrometry. In kind it is functional, cell membranes. The gist of the method: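 Human prefrontal cortex membranes (40 μg protein) incubated 120 min at 30 °C with shaking in 50 mM Tris-HCl pH 7.4 with 1 mM EGTA, 3 mM MgCl2, 100 mM NaCl, GDP and 0.5 nM [35S]GTPγS. Compounds at 10 concentrations (10⁻¹²–10⁻³ M) were tested against agonist UK14304. Filtration through GF/C filters, then scintillation counting. Nonspecific binding defined with 10 μM unlabeled GTPγS; nonlinear curve analysis.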

In assay [3] the test system is Rattus norvegicus. The assay is described as follows: Induction of noradrenaline release from Sprague-Dawley rat in prefrontal cortex at 10 mg/kg, ip […] by microdialysis. The class given is functional. To be noted: route intraperitoneal.
For assay [4], the system named is Rattus norvegicus. The assay is described as follows: Induction of noradrenaline release from Sprague-Dawley rat in prefrontal cortex at 1 to 100 uM local administration measured for every 70 mins by microdialysis. The class given is functional. The gist of the method: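 Male Sprague-Dawley rats (250–300 g), probe placed in PFC under 1.5% isoflurane; tested 18–24 h later. Probe perfused with aCSF (pH 7.4) at 1 μL/min. Compounds dissolved in aCSF were given by reverse dialysis at 1, 10, then 100 μM, each for 70 min. Dialysates collected every 35 min; NA measured by HPLC with amperometric detection. Values are % of mean basal (first 3–4 samples); three animals/group.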

`Cl.N=C(N)Nc1ccccn1` returned a pKi in assay [1] of 6.19. For the compound `Cl.N=C(N)Nc1ccc(Br)cn1`, in assay [1], the pKi was found to be 5.62.

In assay [1], `Cl.N=C(N)Nc1ccc(Cl)cn1` registered a pKi of 5.7. The same measure, in the same setting: the figure for `Cc1ccc(NC(=N)N)nc1.Cl` is 6.03. For `Cl.N=C(N)Nc1ccc2c(n1)CCCC2`, the EC50 in assay [2] came to 2.71 µM. Besides, the negative-log Ki (pKi) in assay [1] is on record as 6.78. `CCNc1ccc(NC(=N)N)nc1.Cl`: the pKi in assay [1] was found to be 4.12. In assay [1], `Cl.N=C(N)Nc1cccnc1` showed a pKi of 3.79. Compound `Cl.N=C(N)Nc1ccc(Cl)nc1` came in with a negative-log Ki (pKi) in assay [1] of 5.18.

In assay [1], `Cc1ccc(NC(=N)N)cn1.Cl` registered a negative logarithm of the Ki (pKi) of 4.97. Consider `Cl.N=C(N)Nc1cnc2c(c1)CCCC2`, for which the pKi in assay [1] amounted to 5.57. Compound `CCNc1ccc(NC(=N)N)cn1.Cl` registered a negative logarithm of the Ki (pKi) in assay [1] of 6.35.

In the case of `Cl.N=C(N)Nc1ccc([N+](=O)[O-])cn1`, in assay [1], the negative logarithm of the Ki (pKi) was 5. The same measure, in the same setting: under `Cl.N=C(N)Nc1ccc(N)cn1` stands 5. As for `Cl.c1ccc(NC2=NCCN2)nc1`, the negative logarithm of the Ki (pKi) in assay [1] worked out at 6.44. For `Cl.Clc1ccc(NC2=NCCN2)nc1`, the pKi in assay [1] came out at 6.25. The pKi values of the last two compounds are within 0.2 log units of each other. For `Cc1ccc(NC2=NCCN2)nc1.Cl`, the pKi in assay [1] is 6.41. For the compound `Cl.c1cc2c(nc1NC1=NCCN1)CCCC2`, in assay [2], the EC50 stood at 3.57 µM. The compound also registered a pKi in assay [1] of 6.27. In assay [1], `CCNc1ccc(NC2=NCCN2)nc1.Cl` showed a negative-log Ki (pKi) of 5.65. On the same count and under the same terms, under `Cl.c1cncc(NC2=NCCN2)c1` stands 5.28. Compound `Cl.c1nc2c(cc1NC1=NCCN1)CCCC2` returned an Activity with Rattus norvegicus [3] of 138%. In addition, the concentration for a half-maximal effect (EC50) in assay [2] stood at 4.23 µM. The same compound came in with a pKi in assay [1] of 7.02. Moreover, the maximal response (Emax) in the assay with Rattus norvegicus [4] amounted to 148%.

The compound `CCNc1ccc(NC2=NCCN2)cn1.Cl` showed an Activity in the assay with Rattus norvegicus [3] of 186%. In addition, the EC50 in assay [2] was found to be 6.71 µM. In assay [1], this compound yielded a pKi of 7.13. The maximum response (Emax) in the assay on Rattus norvegicus [4] came out at 429%.

`Cl.N=C(Nc1ccccc1)Nc1ccccn1` yielded a negative logarithm of the Ki (pKi) in assay [1] of 6.21. Compound `Cc1ccc(NC(=N)Nc2ccccc2)nc1.Cl` displayed a negative-log Ki (pKi) in assay [1] of 6.02.

In assay [1], `Cl.N=C(Nc1ccccc1)Nc1ccc2c(n1)CCCC2` registered a pKi of 6.75. As to `Cl.N=C(NCCO)Nc1ccccn1`, in assay [1], the pKi amounted to 5.38. For the compound `Cc1ccc(NC(=N)NCCO)nc1.Cl`, the pKi in assay [1] was found to be 5.21. The pKi values of the last two compounds are within 0.2 log units of each other.

Regarding `Cl.N=C(NCCO)Nc1ccc2c(n1)CCCC2`, in assay [1], the pKi is recorded as 5.83. Take `Cl.N=C(NCc1ccco1)Nc1ccccn1`: the negative-log Ki (pKi) in assay [1] is 6.32. The compound `Cc1ccc(NC(=N)NCc2ccco2)nc1.Cl` had a negative-log Ki (pKi) in assay [1] of 6.28. The pKi values of the last two compounds are within 0.2 log units of each other. `Cl.N=C(NCc1ccco1)Nc1ccc2c(n1)CCCC2`: the EC50 in assay [2] was 37.01 µM. The pKi in assay [1] came to 6.67. For `CCCNC(=N)Nc1ccc(Cl)cn1.Cl`, the pKi in assay [1] came to 5.71. In the case of `CCCNC(=N)Nc1ccc(C)cn1.Cl`, the negative-log Ki (pKi) in assay [1] turned out to be 6.74.

`Cl.c1ccc(NC2=NCc3ccccc3N2)cc1` registered a pKi in assay [1] of 4.4. As to `Cl.OCCNC1=NCc2ccccc2N1`, in assay [2], the concentration giving a half-maximal response (EC50) was 60.34 µM. In assay [1], the negative-log Ki (pKi) is 6.26. `Cl.c1coc(CNC2=NCc3ccccc3N2)c1` displayed a negative logarithm of the Ki (pKi) in assay [1] of 5.35.

For the compound `CCCNC1=NCc2ccccc2N1.Cl`, the negative-log Ki (pKi) in assay [1] is reported as 4.33. In turn, `Cl.OCCNC1=NCc2cccnc2N1` displayed a pKi in assay [1] of 4.49. For the compound `Cl.c1coc(CNC2=NCc3cccnc3N2)c1`, the pKi in assay [1] was found to be 4.5. For `Cl.c1cnc2c(c1)CN=C(NCc1ccc3c(c1)OCO3)N2`, the pKi in assay [1] was 5.3.

What is called pKi is the negative decadic logarithm of the Ki, by convention in mol/L. Read a low pKi as a large Ki. What is called EC50 is the concentration at which the effect is half-maximal. What is called Emax is the size of the effect at its maximum, as opposed to the concentration needed.

For the origin of these results see ChEMBL document CHEMBL3407390, “α2-adrenoceptor antagonists: synthesis, pharmacological evaluation, and molecular modeling investigation of pyridinoguanidine, pyridino-2-aminoimidazoline and their derivatives” (J Med Chem, 2015).
